The record followed here is ChEMBL document CHEMBL4325870, “Synthesis and biological evaluation of 3-aryl-quinolin derivatives as anti-breast cancer agents targeting ERα and VEGFR-2” (Eur J Med Chem, 2019).

Activity calls are given as the source filed them. No cut-off for these calls is given here. Bounds are passed on as bounds.

In data set [1] the target is Vascular endothelial growth factor receptor 2 (Homo sapiens, UniProt P35968).
Data set [2] deals with MCF7. Nature of the data set: Antiproliferative activity against human MCF7 cells after 48 hrs by MTT assay. Type of data set: functional, cell-based. The conditions noted are these: MCF7, 48 h. The essentials:
(§1)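 Cells kept in RPMI1640 with 10% FBS and penicillin/streptomycin at 37 °C, 5% CO2. Seeded at 1 x 10^5/mL, grown 24 h, then exposed to compound-containing medium for 48 h; controls received 1% DMSO medium. MTT (5 mg/mL) added for 4 h in the dark, formazan dissolved in DMSO, absorbance read. Value is concentration giving 50% growth inhibition.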
A general note: Formazan colour is commonly taken as a measure of viable cells.

For data set [3], the system named is Ishikawa. Nature of the data set: Antiproliferative activity against human Ishikawa cells after 48 hrs by MTT assay. Type of data set: functional. The essentials:
as §1

In another data set the test system is HUVEC. The data set is described as follows: Antiproliferative activity against HUVEC after 48 hrs by MTT assay. Type of data set: functional, cell-based. As to conditions: Homo sapiens. The essentials: as §1
The test system of data set [4] is MCF7. Nature of the data set: Cell cycle arrest in human MCF7 cells assessed as accumulation at S phase at 1.25 uM after 24 hrs by propidium iodide staining based flow cytometry (reference value: 18.93%). Type of data set: functional. The essentials: (§2)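 MCF-7 cells exposed to 1.25 μM compound or DMSO vehicle for 12 h and 24 h. Cells washed in ice-cold PBS, pelleted, fixed in ice-cold 70% ethanol, RNase-treated (0.1 mg/mL), stained with propidium iodide, and analysed by flow cytometry for G1, S and G2 phase distribution.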

For data set [5], the system named is MCF7. The data set is described as follows: Cell cycle arrest in human MCF7 cells assessed as accumulation at G2 phase at 1.25 uM after 12 hrs by propidium iodide staining based flow cytometry (reference value: 31.48%). Format: functional. In a few lines:
as §2
On the technique in general: A flow cytometer gives signals particle by particle.

Data set [6] has as its system Ishikawa. The data set is described as follows: Stimulation of cell proliferation in human Ishikawa cells at 1 to 10 uM after 48 hrs by MTT assay. Type of data set: ADME, cell-based. The essentials: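 Ishikawa endometrial cells in RPMI1640 with 10% FBS, seeded at 1 x 10^5/mL, exposed 48 h to compound at 1 μM or 10 μM, then read by MTT assay (5 mg/mL MTT, 4 h, dark, DMSO solubilisation, absorbance).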

A further data set addresses T1, Estrogen receptor (Homo sapiens, UniProt P03372).
T1 sequence (P03372 whole entry): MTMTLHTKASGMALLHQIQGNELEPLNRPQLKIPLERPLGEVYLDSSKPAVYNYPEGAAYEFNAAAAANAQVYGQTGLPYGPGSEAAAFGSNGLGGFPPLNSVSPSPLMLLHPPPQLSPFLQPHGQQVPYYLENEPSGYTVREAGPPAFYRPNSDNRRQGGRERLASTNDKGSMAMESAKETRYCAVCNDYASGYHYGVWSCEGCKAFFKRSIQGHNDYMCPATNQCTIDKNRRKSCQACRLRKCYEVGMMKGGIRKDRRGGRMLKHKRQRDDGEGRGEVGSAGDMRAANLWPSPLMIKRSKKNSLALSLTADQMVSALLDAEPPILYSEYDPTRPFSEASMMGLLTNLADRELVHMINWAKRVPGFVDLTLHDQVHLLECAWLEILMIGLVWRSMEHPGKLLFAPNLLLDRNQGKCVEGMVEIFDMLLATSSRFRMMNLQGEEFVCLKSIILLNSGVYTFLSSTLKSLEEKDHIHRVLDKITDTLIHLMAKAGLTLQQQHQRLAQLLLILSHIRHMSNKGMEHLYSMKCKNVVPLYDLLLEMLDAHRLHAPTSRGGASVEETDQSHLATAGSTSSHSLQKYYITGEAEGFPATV
Nature of the data set: Displacement of fluorescent estrogen ligand from recombinant human full length untagged ERalpha expressed in Spodoptera frugiperda insect cells measured after 2 hrs by fluorescence polarization assay.

Data set [7] deals with MCF7. Nature of the data set: Cell cycle arrest in human MCF7 cells assessed as accumulation at G1 phase at 1.25 uM after 12 hrs by propidium iodide staining based flow cytometry (reference value: 46.25%). Format: functional. The essentials:
as §2

The test system of data set [8] is MCF7. The data set is described as follows: Cell cycle arrest in human MCF7 cells assessed as accumulation at G2 phase at 1.25 uM after 24 hrs by propidium iodide staining based flow cytometry (reference value: 31.48%). Format: functional. In a few lines: as §2
For data set [9], the system named is MCF7. The data set is described as follows: Cell cycle arrest in human MCF7 cells assessed as accumulation at S phase at 1.25 uM after 12 hrs by propidium iodide staining based flow cytometry (reference value: 18.93%). Type of data set: functional. The essentials: as §2
For data set [10], the system named is MCF7. The data set is described as follows: Effect on progesterone receptor mRNA expression in non-stimulated human MCF7 cells at 1 uM by SYBR green dye based RT-PCR analysis. Type of data set: ADME, cell-based. The conditions noted are these: mcf7, 1 µM. In a few lines: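 Real-time PCR on MCF-7 cells given compound at 1 μM alone, without estradiol. Amplification: 95 °C 2 min, then 40 cycles of 95 °C 10 s, 60 °C 30 s, 95 °C 10 s. PgR mRNA normalised to GAPDH by the ΔΔCT method; mean ± SD, n=3.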

For data set [11], the system named is MCF7. The data set is described as follows: Cell cycle arrest in human MCF7 cells assessed as accumulation at G1 phase at 1.25 uM after 24 hrs by propidium iodide staining based flow cytometry (reference value: 46.25%). Format: functional. The essentials: as §2
In data set [12] the test system is MCF7. Nature of the data set: Antimigratory activity in human MCF7 cells assessed as inhibition of wound healing at 1.25 uM after 8 to 48 hrs by phase contrast microscopic analysis. Type of data set: functional, cell-based. In a few lines:
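Wound-healing assay: MCF-7 monolayers grown to full confluence in 24-well plates, scratched with a tip, washed twice with PBS, then given serum-free 1640 medium with or without compound at 1.25 μM. Wound closure photographed by phase-contrast microscopy (100×) at 8, 16, 24/48 h; migration rate quantified from images.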

One may read the IC50 as the concentration that inhibits the measured activity by half.

Sequence of Vascular endothelial growth factor receptor 2 (P35968 whole entry): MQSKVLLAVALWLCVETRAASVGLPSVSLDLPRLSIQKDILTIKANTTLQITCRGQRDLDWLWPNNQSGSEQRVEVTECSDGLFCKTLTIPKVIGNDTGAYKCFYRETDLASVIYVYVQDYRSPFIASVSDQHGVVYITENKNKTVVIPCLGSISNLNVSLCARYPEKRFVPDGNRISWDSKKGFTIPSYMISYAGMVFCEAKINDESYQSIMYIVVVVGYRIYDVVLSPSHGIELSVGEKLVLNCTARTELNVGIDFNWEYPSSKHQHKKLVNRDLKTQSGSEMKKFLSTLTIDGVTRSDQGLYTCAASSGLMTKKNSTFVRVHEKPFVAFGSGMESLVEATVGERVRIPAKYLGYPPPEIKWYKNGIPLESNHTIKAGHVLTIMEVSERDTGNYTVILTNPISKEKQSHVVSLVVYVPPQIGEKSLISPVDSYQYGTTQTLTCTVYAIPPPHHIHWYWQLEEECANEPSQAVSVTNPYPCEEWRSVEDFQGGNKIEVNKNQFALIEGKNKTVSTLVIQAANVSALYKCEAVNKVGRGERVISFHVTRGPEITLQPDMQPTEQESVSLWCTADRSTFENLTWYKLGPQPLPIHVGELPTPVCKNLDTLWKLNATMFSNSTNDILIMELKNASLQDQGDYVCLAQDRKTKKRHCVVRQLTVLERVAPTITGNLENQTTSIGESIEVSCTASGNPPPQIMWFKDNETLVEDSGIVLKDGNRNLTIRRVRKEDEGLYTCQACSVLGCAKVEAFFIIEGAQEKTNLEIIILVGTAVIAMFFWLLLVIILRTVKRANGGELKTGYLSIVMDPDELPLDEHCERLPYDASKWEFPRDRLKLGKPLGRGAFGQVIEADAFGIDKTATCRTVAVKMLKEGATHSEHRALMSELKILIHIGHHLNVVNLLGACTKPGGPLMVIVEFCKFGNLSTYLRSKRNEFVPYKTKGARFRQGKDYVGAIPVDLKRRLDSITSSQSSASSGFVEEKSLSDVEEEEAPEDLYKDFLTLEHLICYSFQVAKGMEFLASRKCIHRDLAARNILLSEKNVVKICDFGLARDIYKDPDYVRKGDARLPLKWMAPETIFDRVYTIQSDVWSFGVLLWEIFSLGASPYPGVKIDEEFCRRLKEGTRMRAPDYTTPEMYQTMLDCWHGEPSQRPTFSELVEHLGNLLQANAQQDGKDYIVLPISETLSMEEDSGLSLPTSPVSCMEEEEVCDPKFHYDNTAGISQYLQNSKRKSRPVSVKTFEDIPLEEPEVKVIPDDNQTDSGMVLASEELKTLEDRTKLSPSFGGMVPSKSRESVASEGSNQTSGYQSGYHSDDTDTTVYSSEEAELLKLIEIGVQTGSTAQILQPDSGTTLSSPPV

Take `COc1ccc(-c2cc3ccc(OC)cc3nc2Nc2ccc(NC(=O)CN(C)C)cc2)cc1`: the figures for the IC50 (in data set [1]; in the data set on MCF7 [2]; with HUVEC) were 0.114 µM, 9.6 µM and 9.2 µM, respectively. Besides, the Activity in the data set with Ishikawa [3] was 8.4 µM.
For `COc1ccc(-c2cc3cc(OC)ccc3nc2Nc2ccc(NC(=O)CN3CCN(C)CC3)cc2)cc1`, the Activity with MCF7 [4] was 22.39%; in the data set with MCF7 [5], 28.82%; in the data set on Ishikawa [6], “Non-Toxic”; in the data set with MCF7 [7], 51.18%; in the data set on MCF7 [8], 20.43%; in the data set on MCF7 [9] it was 18.78%. In addition, the Activity entry with MCF7 [10] was “Non-Toxic”; with Ishikawa [3] it was 1.8 µM; in the data set with MCF7 [11] it was 54.63%. Besides, the IC50 was 0.086 µM in data set [1], 1.78 µM at Estrogen receptor, 1.8 µM in the data set with MCF7 [2] and 7.4 µM in the data set on HUVEC.
Regarding `COc1ccc(-c2cc3cc(OC)ccc3nc2Nc2ccc(NC(=O)CN3CCCC3)cc2)cc1`, the IC50 in data set [1] came to 0.131 µM; in the data set with MCF7 [2], 7.29 µM; with HUVEC, 13.1 µM. Also, the Activity with Ishikawa [3] was determined as 10.3 µM.
In the case of `COc1ccc(-c2cc3ccc(OC)cc3nc2Nc2ccc(NC(=O)CN3CCCC3)cc2)cc1`, the IC50 in data set [1] came to 0.125 µM; in the data set with MCF7 [2], 6.6 µM; in the data set with HUVEC, 8.6 µM. The compound further registered an Activity in the data set on Ishikawa [3] of 8.2 µM.
On to `CCN(CC)CCNC(=O)c1c(C)[nH]c(/C=C2\C(=O)Nc3ccc(F)cc32)c1C` [SUNITINIB], for which the inhibition result in the data set on MCF7 [12] was “Active”. This compound also returned an Activity in the data set with Ishikawa [3] of 14.3 µM. The half-maximal inhibitory concentration (IC50) in the data set on HUVEC was found to be 3.2 µM.
`COc1ccc(-c2cc3cc(OC)ccc3nc2Nc2ccc(NC(=O)CN3CCCCC3)cc2)cc1`: the half-inhibitory concentration (IC50) is 0.08 µM in [1], more than 50 µM in the data set on MCF7 [2] and more than 50 µM with HUVEC. This compound also had an Activity with Ishikawa [3] of more than 50 µM.
Take `COc1ccc(-c2cc3ccc(OC)cc3nc2Nc2ccc(NC(=O)CN3CCOCC3)cc2)cc1`: the half-inhibitory concentration (IC50) is 0.11 µM in data set [1], more than 50 µM in the data set with MCF7 [2] and 9.1 µM in the data set on HUVEC. The compound also gave an Activity in the data set with Ishikawa [3] of more than 50 µM.
Regarding `COc1ccc(-c2cc3cc(OC)ccc3nc2Nc2ccc(NC(=O)CN3CCOCC3)cc2)cc1`, the IC50 in data set [1] is 0.117 µM; in the data set with MCF7 [2] it was more than 50 µM; in the data set with HUVEC, more than 50 µM. This compound gave an Activity with Ishikawa [3] of more than 50 µM.
With `CC/C(=C(\c1ccccc1)c1ccc(OCCN(C)C)cc1)c1ccccc1` [TAMOXIFEN], the figures for the Activity entry with Ishikawa [6], with MCF7 [10] and in the data set with Ishikawa [3] were “Toxic”, “Non-Toxic” and more than 50 µM, respectively. The IC50 in the data set on MCF7 [2] was 16.7 µM.
Turning to `CCN(CC)CC(=O)Nc1ccc(Nc2nc3cc(OC)ccc3cc2-c2ccc(OC)cc2)cc1`, the figures for the IC50 (in data set [1]; in the data set with MCF7 [2]; in the data set on HUVEC) were 0.101 µM, 17.3 µM and 14 µM, respectively. Further, the Activity in the data set with Ishikawa [3] was 21.4 µM.
For the compound `COc1ccc(-c2cc3ccc(OC)cc3nc2Nc2ccc(NC(=O)CN3CCN(C)CC3)cc2)cc1`, the Activity entry in the data set on Ishikawa [6] is “Non-Toxic”; with Ishikawa [3], 3.8 µM. Besides, the IC50 in [1] stood at 0.104 µM; on Estrogen receptor, 2.33 µM; in the data set on MCF7 [2], 2.8 µM; in the data set on HUVEC it was 7.4 µM.
`COc1ccc(-c2cc3ccc(OC)cc3nc2Nc2ccc(NC(=O)CN3CCCCC3)cc2)cc1`: the IC50 was 0.079 µM in data set [1], 47.9 µM in the data set on MCF7 [2] and 23.5 µM in the data set on HUVEC. The same compound gave an Activity in the data set with Ishikawa [3] of more than 50 µM.
For the compound `COc1ccc(-c2cc3cc(OC)ccc3nc2Nc2ccc(NC(=O)CN(C)C)cc2)cc1`, the IC50 in data set [1] was 0.109 µM; with MCF7 [2], 39.5 µM; with HUVEC it was 22.2 µM. This compound also gave an Activity in the data set with Ishikawa [3] of more than 50 µM.
As for `CCN(CC)CC(=O)Nc1ccc(Nc2nc3ccc(OC)cc3cc2-c2ccc(OC)cc2)cc1`, the values for the half-maximal inhibitory concentration (IC50) (in data set [1]; in the data set with MCF7 [2]; with HUVEC) were 0.081 µM, more than 50 µM and 45.6 µM, respectively. This compound also returned an Activity in the data set on Ishikawa [3] of more than 50 µM.
For `O=C(c1ccc(OCCN2CCCCC2)cc1)c1c(-c2ccc(O)cc2)sc2cc(O)ccc12` [RALOXIFENE], the figures for the Activity entry in the data set with Ishikawa [6] and with Ishikawa [3] were “Toxic” and more than 50 µM, respectively. In addition, in the data set on MCF7 [2], it took 12.5 µM to reach half-maximal inhibition (IC50).
